Assay [1] deals with Staphylococcus aureus. Kind of assay: Antibacterial activity against Staphylococcus aureus RN4220 after 24 hrs by two-fold serial dilution method. The format is functional. The following applies: RN4220, 24 h. The essentials:
(§1)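 Broth microdilution in Mueller-Hinton broth. Bacteria grown to mid-log phase, diluted 1000-fold, and inoculated at 10⁵ CFU/mL. Test compounds in DMSO, final DMSO not above 0.05%, final concentrations 64-0.5 µg/mL. Incubation 24 h at 37 °C, growth read as absorbance at 650 nm. MIC taken as the lowest concentration giving complete growth inhibition. Run three times.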

The subject of assay [2] is Staphylococcus aureus. Briefly: Antibacterial activity against Staphylococcus aureus 209 after 24 hrs by two-fold serial dilution method. Conditions: Staphylococcus aureus, 209, 24 h. The format is functional. Summed up: as §1
Assay [3] has as its system Staphylococcus aureus. Kind of assay: Antibacterial activity against Staphylococcus aureus 503 after 24 hrs by two-fold serial dilution method. The format is functional. Conditions: Staphylococcus aureus, 503, 24 h. The essentials:
as §1

The test system of assay [4] is Streptococcus mutans. Kind of assay: Antibacterial activity against Streptococcus mutans 3065 after 24 hrs by two-fold serial dilution method. The format is functional. Conditions: Streptococcus mutans, 3065, 24 h. Summed up:
(§2)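 Broth microdilution in Mueller-Hinton broth over final concentrations of 64–0.5. Bacteria were grown to mid-log phase and diluted 1000-fold, then inoculated at 10⁵ CFU/mL. Compounds were dissolved in DMSO, with final DMSO at most 0.05%. Plates were incubated 24 h at 37 °C and growth read as absorbance at 650 nm. MIC is the concentration giving complete growth inhibition. Three independent runs.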

Assay [5] deals with Escherichia coli. Briefly: Antibacterial activity against Escherichia coli KCTC 1924 after 24 hrs by two-fold serial dilution method. The following applies: KCTC 1924, 24 h. The format is functional. The essentials: as §2
The subject of assay [6] is Escherichia coli. Kind of assay: Antibacterial activity against Escherichia coli CCARM 1356 after 24 hrs by two-fold serial dilution method. The format is functional. The following applies: CCARM 1356, 24 h. The essentials:
as §2

Assay [7] concerns Pseudomonas aeruginosa. Kind of assay: Antibacterial activity against Pseudomonas aeruginosa 2742 after 24 hrs by two-fold serial dilution method. The format is functional. The following applies: Pseudomonas aeruginosa, 2742, 24 h. The essentials:
as §2

For assay [8], the system named is Pseudomonas aeruginosa. Briefly: Antibacterial activity against Pseudomonas aeruginosa 2004 after 24 hrs by two-fold serial dilution method. The format is functional. The following applies: Pseudomonas aeruginosa, 2004, 24 h. The essentials: as §2
Assay [9] deals with Salmonella typhimurium. Kind of assay: Antibacterial activity against Salmonella typhimurium 2421 after 24 hrs by two-fold serial dilution method. The format is functional, Salmonella enterica subsp. enterica serovar Typhimurium. The following applies: Salmonella enterica, 2421, 24 h. The essentials:
as §2

Assay [10] deals with Candida albicans. Kind of assay: Antifungal activity against Candida albicans 7535 by two-fold serial dilution method. The format is functional.
In assay [11] the test system is Staphylococcus aureus. Kind of assay: Antibacterial activity against methicillin-resistant Staphylococcus aureus CCARM 3167 after 24 hrs by two-fold serial dilution method. The following applies: CCARM 3167, 24 h. The format is functional. The essentials: as §1
Assay [12] relates to Staphylococcus aureus. Kind of assay: Antibacterial activity against methicillin-resistant Staphylococcus aureus CCARM 3506 after 24 hrs by two-fold serial dilution method. The format is functional. The following applies: CCARM 3506, 24 h. Summed up: as §1
The test system of assay [13] is Staphylococcus aureus. Briefly: Antibacterial activity against quinolone-resistant Staphylococcus aureus CCARM 3505 after 24 hrs by two-fold serial dilution method. The format is functional. Conditions: CCARM 3505, 24 h. Summed up:
as §1

Assay [14] deals with Staphylococcus aureus. Kind of assay: Antibacterial activity against quinolone-resistant Staphylococcus aureus CCARM 3519 after 24 hrs by two-fold serial dilution method. The format is functional. The following applies: CCARM 3519, 24 h. The essentials:
as §1

The test system of assay [15] is Escherichia coli. Kind of assay: Ratio of moxifloxacin MIC to compound MIC for Escherichia coli CCARM 1356 after 24 hrs by two-fold serial dilution method. The format is functional.
For assay [16], the system named is Mus musculus. Briefly: Antiinflammatory activity in mouse assessed as inhibition of xylene-induced ear edema at 50 mg/kg, ip administered 30 mins before xylene challenge relative to control. The format is functional. The essentials:
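Mice received compound freshly dissolved in DMSO, 50 mg/kg ip at 0.05 mL/20 g body weight; vehicle controls got DMSO alone. After 30 min, 20 µL xylene was applied to the right ear. After a further 30 min, 7 mm plugs were cut from treated and untreated ears and edema taken as their weight difference. Result is % edema reduction versus vehicle controls.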

Values after ≈ are worked out from the molar mass of the structure shown.

Take `Cc1ccc(-c2nn(-c3ccccc3)cc2/C=N/NC(=N)N)cc1`: the MIC (commonly the lowest concentration found to suppress growth) in [1] stood at 2 µg/mL (≈ 6.28 µM); in [2], 4 µg/mL (≈ 12.6 µM); in assay [3], 4 µg/mL (≈ 12.6 µM); in [4], 8 µg/mL (≈ 25.1 µM); in [5], 2 µg/mL (≈ 6.28 µM); in [6] it was 8 µg/mL (≈ 25.1 µM). Further, the MIC amounted to 32 µg/mL (≈ 101 µM) in assay [7]; 16 µg/mL (≈ 50.3 µM) in assay [8]; 8 µg/mL (≈ 25.1 µM) in assay [9]; 2 µg/mL (≈ 6.28 µM) in assay [10]; 2 µg/mL (≈ 6.28 µM) in assay [11]; 2 µg/mL (≈ 6.28 µM) in [12]. For the same compound, the MIC in assay [13] and in assay [14] was 4 µg/mL (≈ 12.6 µM) throughout. Further, in [15], the Ratio is 16. For the same compound, the inhibition in vivo (in general, how much of the control response was suppressed) at 50 mg/kg in assay [16] is 86.5%.
For `O=C(N/N=C/c1cn(-c2ccc([N+](=O)[O-])cc2[N+](=O)[O-])nc1-c1cccc(Cl)c1)c1ccco1`, the minimum inhibitory concentration (MIC) in [1], in [2], in assay [3], in assay [4], in [5] and in [6] was above 64 µg/mL each time. Besides, the minimal inhibitory concentration (MIC) in [7], in assay [8], in [9], in assay [10], in assay [11] and in assay [12] was above 64 µg/mL each time. The MIC in assay [13] and in assay [14] was above 64 µg/mL in each case. Moreover, in [16], the inhibition in vivo at 50 mg/kg turned out to be 26.2%.
With `N=C(N)N/N=C/c1cn(-c2ccccc2)nc1-c1ccc(Cl)cc1`, the MIC in assay [1] is 16 µg/mL (≈ 47.2 µM); in [2] it was above 64 µg/mL; in assay [3], above 64 µg/mL; in assay [4], above 64 µg/mL; in assay [5], above 64 µg/mL; in assay [6], above 64 µg/mL. Further, the MIC in assay [7], in [8], in assay [9], in assay [10], in assay [11] and in assay [12] was above 64 µg/mL each time. Besides, the minimum inhibitory concentration (MIC) in assay [13] and in assay [14] was above 64 µg/mL throughout. For the same compound, in [16], the inhibition in vivo at 50 mg/kg was 46%.
Consider `N=C(N)N/N=C/c1cn(-c2ccccc2)nc1-c1ccc(Br)cc1`, for which the minimal inhibitory concentration (MIC) in [1] is 4 µg/mL (≈ 10.4 µM); in [2] it was 8 µg/mL (≈ 20.9 µM); in assay [3] it was 4 µg/mL (≈ 10.4 µM); in assay [4], above 64 µg/mL; in [5] it was 8 µg/mL (≈ 20.9 µM); in assay [6], above 64 µg/mL. Also, the MIC in assay [7] is above 64 µg/mL; in assay [8] it was above 64 µg/mL; in [9], above 64 µg/mL; in assay [10], 4 µg/mL (≈ 10.4 µM); in assay [11] it was 8 µg/mL (≈ 20.9 µM); in [12] it was 4 µg/mL (≈ 10.4 µM). Also, the minimum inhibitory concentration (MIC) in assay [13] and in assay [14] was 16 µg/mL (≈ 41.7 µM) each time. In addition, the inhibition in vivo at 50 mg/kg in assay [16] was found to be 42.8%.
As to `O=C(N/N=C/c1cn(-c2ccc([N+](=O)[O-])cc2[N+](=O)[O-])nc1-c1ccccc1Br)c1ccco1`, the minimal inhibitory concentration (MIC) in assay [1], in assay [2], in assay [3], in assay [4], in assay [5] and in assay [6] was above 64 µg/mL in each case. Besides, the minimum inhibitory concentration (MIC) in assay [7], in [8], in assay [9], in assay [10], in assay [11] and in assay [12] was above 64 µg/mL throughout. Moreover, the minimal inhibitory concentration (MIC) in [13] and in assay [14] was above 64 µg/mL throughout. In [16], the inhibition in vivo at 50 mg/kg is 17.5%.
In the case of `N=C(N)N/N=C/c1cn(-c2ccc([N+](=O)[O-])cc2[N+](=O)[O-])nc1-c1ccccc1Cl`, the minimum inhibitory concentration (MIC) in assay [1] turned out to be 4 µg/mL (≈ 9.33 µM); in [2], 8 µg/mL (≈ 18.7 µM); in [3], 4 µg/mL (≈ 9.33 µM); in assay [4], 16 µg/mL (≈ 37.3 µM); in assay [5], 4 µg/mL (≈ 9.33 µM); in assay [6] it was 16 µg/mL (≈ 37.3 µM). Besides, the minimum inhibitory concentration (MIC) in assay [7] was above 64 µg/mL; in assay [8], above 64 µg/mL; in [9], 8 µg/mL (≈ 18.7 µM); in assay [10], 2 µg/mL (≈ 4.66 µM); in [11], 4 µg/mL (≈ 9.33 µM); in assay [12], 4 µg/mL (≈ 9.33 µM). Moreover, the MIC in [13] worked out at 4 µg/mL (≈ 9.33 µM); in assay [14] it was 8 µg/mL (≈ 18.7 µM). Moreover, the inhibition in vivo at 50 mg/kg in assay [16] is 84.6%.

Values taken from ChEMBL document CHEMBL3627681, “Synthesis and biological evaluation of 1,3-diaryl pyrazole derivatives as potential antibacterial and anti-inflammatory agents” (2015).
